Calls of active or inactive are those of the source. The calls are words filed in the database; no cut-off is given here.
Assays:
[1] = tested on: DLD-1; assay: Antitumor activity against human DLD1 cells expressing P-glycoprotein xenografted in SCID mouse assessed as tumor growth delay at 20 mg/kg, iv administered on day 5, 8, 11 post tumor implantation; type: functional
Summary of the method: (§1)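 SCID mice carrying subcutaneous Pgp+ DLD-1 human colon tumours were dosed i.v. q3d×3 on days 5, 8 and 11 after implant, in Tween/EtOH vehicle, with vehicle and untreated control groups. Growth delay was compared with controls by Cox-Mantel test. Cures were mice with no palpable tumour on day 167. Toxicity was counted as death or more than 20% body-weight loss.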

[2] = tested on: DLD-1; assay: Antitumor activity against human DLD1 cells expressing P-glycoprotein xenografted in SCID mouse assessed as tumor growth delay at 10 mg/kg, iv administered on day 5, 8, 11 post tumor implantation; type: functional; summary of the method: as §1
[3] = tested on: DLD-1; assay: Antitumor activity against human DLD1 cells expressing P-glycoprotein xenografted in SCID mouse assessed as tumor growth delay at 40 mg/kg, iv administered on day 5, 8, 11 post tumor implantation; type: functional; summary of the method: as §1
[4] = tested on: DLD-1; assay: Antitumor activity against human DLD1 cells expressing P-glycoprotein xenografted in SCID mouse assessed as no palpable tumors at 20 mg/kg, iv administered on day 5, 8, 11 post tumor implantation measured on day 167; type: functional, organism-based; parameters: dose 20 mg/kg; summary of the method: as §1
[5] = species on record: Mus musculus; assay: Toxicity in SCID mouse assessed as decrease in body weight after day 15 to day 20; type: organism-based; parameters: scale not given: the % may be the effect or the level left; conditions: in vivo
[6] = tested on: DLD-1; assay: Antitumor activity against human DLD1 cells expressing P-glycoprotein xenografted in SCID mouse assessed as no palpable tumors at 10 mg/kg, iv administered on day 5, 8, 11 post tumor implantation measured on day 167; type: functional, organism-based; parameters: dose 10 mg/kg; summary of the method: as §1
[7] = Cytotoxicity against human primary pancreatic ductal cells up to 10 uM; type: cell-based
[8] = Cytotoxicity against P-glycoprotein deficient wild type human LCC-6 cells after 72 hrs; type: functional, cell-based; conditions: LCC-6, 72 h
[9] = Cytotoxicity against human LCC-6 cells expressing P-glycoprotein after 72 hrs; type: functional, cell-based; conditions: LCC-6, 72 h
[10] = tested on: PANC-1; assay: Cytotoxicity against human PANC1 cells expressing mdr1, mrp1, mrp2, lrp genes after 72 hrs; type: functional, cell-based; conditions: PANC-1, 72 h
[11] = tested on: Mus musculus; assay: Toxicity in SCID mouse xenografted with human DLD1 cells assessed as decrease in body weight at 20 mg/kg, iv administered on day 5, 8, 11 post tumor implantation; type: organism-based, DLD-1; parameters: dose 20 mg/kg, route intravenous; conditions: in vivo
[12] = tested on: NCI-H460; assay: Cytotoxicity against human H460 cells after 72 hrs; type: functional, cell-based; conditions: NCI-H460, 72 h
[13] = tested on: A2780; assay: Cytotoxicity against human wild type A2780 cells after 72 hrs; type: functional, cell-based; conditions: A2780, 72 h
[14] = tested on: A2780; assay: Cytotoxicity against human cisplatin-resistant A2780 cells after 72 hrs; type: functional, cell-based; conditions: A2780, 72 h
[15] = tested on: A2780; assay: Cytotoxicity against human topotecan-resistant A2780 cells after 72 hrs; type: functional, cell-based; conditions: A2780, 72 h
[16] = Cytotoxicity against human paclitaxel and cyclosporine-resistant A2780TC3 cells overexpressing class 3 beta-tubulin after 72 hrs; type: functional, cell-based; conditions: A2780TC3, 72 h
[17] = Resistance factor, ratio of IC50 for human LCC-6 cells expressing P-glycoprotein to IC50 for P-glycoprotein deficient wild type human LCC-6 cells; type: functional; parameters: reference not given here
[18] = tested on: MCF7; assay: Resistance factor, ratio of IC50 for P-glycoprotein deficient wild type human MCF7 cells to IC50 for multidrug-resistant human NCI/ADR cells; type: functional
[19] = tested on: A2780; assay: Resistance factor, […] harboring point mutation in beta-tubulin; type: functional

SMILES	Activity [1] [days]	Activity [2] [days]	Activity [3] [days]	Activity [4]	Activity [5] [%]	Activity [6]	Activity [7]	IC50 [8] [nM]	IC50 [9] [nM]	IC50 [10] [nM]	Activity [11]	IC50 [12] [nM]	IC50 [13] [nM]	IC50 [14] [nM]	IC50 [15] [nM]	IC50 [16] [nM]	Ratio [17]	Ratio [18]	Ratio [19]
CC(=O)O[C@@]12CO[C@@H]1C[C@H](O)[C@@]1(C)C(=O)[C@H](OC(=O)C3CC3)C3=C(C)[C@@H](OC(=O)[C@H](O)[C@H](C=C(C)C)NC(=O)OC(C)(C)C)C[C@@](O)([C@@H](OC(=O)c4ccccc4)[C@H]21)C3(C)C	>150	37	>150	Active	3	inactive	Not Active												
CC(=O)O[C@H]1C(=O)[C@@]2(C)[C@H]([C@H](OC(=O)c3ccccc3)[C@]3(O)C[C@H](OC(=O)[C@H](O)[C@@H](NC(=O)c4ccccc4)c4ccccc4)C(C)=C1C3(C)C)[C@]1(OC(C)=O)CO[C@@H]1C[C@@H]2O [PACLITAXEL]	8			inactive				2.45	110	25.7	Non-toxic	4.9	1.7	2.2	7.2	17800			
CCC(=O)O[C@H]1C(=O)[C@@]2(C)[C@H]([C@H](OC(=O)c3cccc(OC)c3)[C@]3(O)C[C@H](OC(=O)[C@H](O)[C@H](C=C(C)C)NC(=O)OC(C)(C)C)C(C)=C1C3(C)C)[C@]1(OC(C)=O)CO[C@@H]1C[C@@H]2O								1									0.9	0.92	5.1

— ChEMBL document CHEMBL1152321, “Recent advances in the chemistry and biology of new generation taxoids” (J Nat Prod, 2009)
